For two compounds, MIC results are on record in ChEMBL document CHEMBL4130618, “Paralithocins, Antimicrobial Peptides with Unusual Disulfide Connectivity from the Red King Crab, Paralithodes camtschaticus” (2018).

Values after ≈ are worked out from the molar mass of the structure shown. Where only a bound is given, the exact number is not on record here.

The term MIC denotes the lowest concentration found to suppress growth.

Common to all, as to assay type: functional
One test deals with Carnobacterium divergens. Briefly: Antibacterial activity against Carnobacterium divergens measured after 72 hrs. Put shortly:
(§1)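 Carnobacteria were grown in modified tryptic soy broth with 5% glucose and 2% NaCl. 2-fold peptide dilutions in double-distilled water (1.6–100 μM, up to 200 μM for selected marine strains), 50 μL mixed 1:1 with growing cells (5 × 10^3/well), incubated 72 h at 12 °C. MIC is the lowest concentration with OD below 50% of the water growth control.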

In a further test the test system is Escherichia coli. Briefly: Antibacterial activity against Escherichia coli ATCC 25922 measured after 24 hrs. As to conditions: ATCC 25922, 24 h. The gist of the method:
(§2)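 Purified native peptide in 2-fold serial dilutions in double-distilled water (1.6–100 μM). 50 μL was mixed with an equal volume of actively growing bacteria (5 × 10^3 cells/well) in Mueller Hinton broth and incubated 24 h at 37 °C. Growth was followed by OD. MIC is the lowest concentration giving OD <50% of the water growth control, read at control OD ≈0.3.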

Test [1] relates to Corynebacterium glutamicum. Briefly: Antibacterial activity against Corynebacterium glutamicum ATCC 13032 measured after 24 hrs. As to conditions: ATCC 13032, 24 h. Put shortly:
as §2

The test system of a further test is Carnobacterium funditum. In words: Antibacterial activity against Carnobacterium funditum CCUG 34644 measured after 72 hrs. As to conditions: CCUG 34644, 72 h. The gist of the method:
as §1

The next test concerns Yersinia ruckeri. In words: Antibacterial activity against Yersinia ruckeri CCUG 14190 measured after 72 hrs. Conditions: CCUG 14190, 72 h. The gist of the method: (§3)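 Marine strains were grown in Mueller Hinton broth. Peptide in 2-fold dilutions in double-distilled water (1.6–100 μM, up to 200 μM for selected marine strains), 50 μL plus an equal volume of growing bacteria at 5 × 10^3 cells/well, 72 h at 12 °C. OD was monitored. MIC is the lowest concentration giving OD <50% of the water growth control.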

In a further test the test system is Aeromonas salmonicida. Briefly: Antibacterial activity against Aeromonas salmonicida AL2020 measured after 72 hrs. Conditions: AL2020, 72 h. The gist of the method:
as §3

For another test, the system named is Pseudomonas aeruginosa. In words: Antibacterial activity against Pseudomonas aeruginosa […] measured after 24 hrs. Put shortly:
as §2

Test [2] concerns Carnobacterium maltaromaticum. Briefly: Antibacterial activity against Carnobacterium maltaromaticum CCUG 34645 measured after 72 hrs. Conditions: CCUG 34645, 72 h. The gist of the method: as §1
For a further test, the system named is Carnobacterium mobile. Briefly: Antibacterial activity against Carnobacterium mobile measured after 72 hrs. Put shortly: as §1
In a further test the test system is Staphylococcus aureus. Briefly: Antibacterial activity against Staphylococcus aureus ATCC 9144 measured after 24 hrs. As to conditions: ATCC 9144, 24 h. Put shortly:
as §2

For a further test, the system named is Vibrio anguillarum. Briefly: Antibacterial activity against Listonella anguillarum AL104 measured after 72 hrs. Conditions: AL104, 72 h. The gist of the method:
as §3

Take H-SWLSKTAKKLENSAKKRISEGIAIAIQGGPR-OH: the minimal inhibitory concentration (MIC) was 25 µM against Carnobacterium divergens; 1.6 µM in the test on Escherichia coli; 1.6 µM in [1]; 25 µM in the test with Carnobacterium funditum; 0.8 µM against Yersinia ruckeri; 3.1 µM against Aeromonas salmonicida. Moreover, the MIC with Pseudomonas aeruginosa was 1.6 µM; in test [2], 50 µM; against Carnobacterium mobile, 6.3 µM; in the test with Staphylococcus aureus it was 100 µM; against Vibrio anguillarum, 1.6 µM.

`CC[C@H](C)[C@@H]1NC(=O)[C@H](CO)NC(=O)[C@H](CO)NC(=O)[C@@H](NC(=O)[C@H](CO)NC(=O)[C@@H]2CCCN2C(=O)[C@H](CCC(N)=O)NC(=O)[C@H](CCC(N)=O)NC(=O)[C@@H](N)Cc2c[nH]c3ccccc23)CSSC[C@@H](C(=O)N[C@@H](CCCNC(=N)N)C(=O)N[C@@H](CCCNC(=N)N)C(=O)NCC(=O)N2CCC[C@H]2C(=O)N[C@H](C(=O)N[C@@H](Cc2ccc(O)cc2)C(=O)O)[C@@H](C)CC)NC(=O)[C@H](CO)NC(=O)[C@H](C)NC(=O)[C@@H]2CSSC[C@H]3NC(=O)[C@H](C)NC(=O)[C@H](CO)NC(=O)[C@H](CCCCN)NC(=O)CNC(=O)[C@@H]4CSSC[C@H](NC(=O)[C@H](CCCNC(=N)N)NC(=O)CNC(=O)[C@H](CO)NC(=O)[C@H](Cc5ccc(O)cc5)NC(=O)[C@H](CO)NC(=O)[C@H]([C@@H](C)CC)NC3=O)C(=O)NCC(=O)N[C@@H](CSSC[C@H](NC1=O)C(=O)N[C@@H](CC(=O)O)C(=O)N[C@@H](Cc1ccc(O)cc1)C(=O)N[C@@H](CO)C(=O)N4)C(=O)N2`: the minimum inhibitory concentration (MIC) in the test with Carnobacterium divergens was 200 µM (≈ 816 µg/mL); against Escherichia coli it was above 100 µM; in [1] it was 50 µM (≈ 204 µg/mL); against Carnobacterium funditum it was 200 µM (≈ 816 µg/mL); against Yersinia ruckeri, above 100 µM; in the test on Aeromonas salmonicida it was 200 µM (≈ 816 µg/mL). Further, the MIC against Pseudomonas aeruginosa is above 100 µM; in test [2], 200 µM (≈ 816 µg/mL); against Carnobacterium mobile it was 100 µM (≈ 408 µg/mL); with Staphylococcus aureus, above 100 µM; in the test on Vibrio anguillarum, above 100 µM.
